Measured values from ChEMBL document CHEMBL4373711, “Development of 3,5-Dinitrophenyl-Containing 1,2,4-Triazoles and Their Trifluoromethyl Analogues as Highly Efficient Antitubercular Agents Inhibiting Decaprenylphosphoryl-β-d-ribofuranose 2'-Oxidase” (J Med Chem, 2019).
Values after ≈ are worked out from the molar mass of the structure shown. Active and inactive are the calls of the source. The rule behind the calls is not given here.

Legend:
[1] = tested on: Klebsiella pneumoniae; test: Antibacterial activity against Klebsiella pneumoniae at highest concentration measured after 24 to 48 hrs by alamar blue dye based broth microdilution assay; type: functional, organism-based
[2] = tested on: Escherichia coli; test: Antibacterial activity against Escherichia coli ATCC 25922 CCM 3954 at highest concentration measured after 24 to 48 hrs by alamar blue dye based broth microdilution assay; type: functional, organism-based
[3] = Cytotoxicity against human HepG2 cells assessed as cell viability at 30 uM after 48 hrs by CellTiter 96 aqueous one solution assay relative to control; type: cell-based; details: read-out: Activity
Summary of the method: (§1)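 HepG2 (DMEM, 10% FBS, 1 mM pyruvate) or A431 (DMEM, 10% FBS) seeded 10,000 cells/well, 24 h at 37 °C, 5% CO2, then 30 µM compound for 48 h. MTS reagent 60 min, absorbance 490 nm, background subtracted; 0.1% DMSO vehicle = 100%, 10% SDS = 0% viability.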

[4] = tested on: Pichia kudriavzevii; test: Antifungal activity against Candida krusei ATCC 6258 CCM8271 at highest concentration measured after 24 to 48 hrs by alamar blue dye based broth microdilution assay; type: functional, organism-based
[5] = tested on: Enterococcus faecalis; test: Antibacterial activity against Enterococcus faecalis ATCC 29212 CCM 4224 at highest concentration measured after 24 to 48 hrs by alamar blue dye based broth microdilution assay; type: functional, organism-based
[6] = tested on: Candida parapsilosis; test: Antifungal activity against Candida parapsilosis ATCC 22019 CCM 8260 at highest concentration measured after 24 to 48 hrs by alamar blue dye based broth microdilution assay; type: functional, organism-based
[7] = tested on: Serratia marcescens; test: Antibacterial activity against Serratia marcescens at highest concentration measured after 24 to 48 hrs by alamar blue dye based broth microdilution assay; type: functional, organism-based
[8] = tested on: Staphylococcus aureus; test: Antibacterial activity against Staphylococcus aureus subsp. aureus ATCC 29213 CCM 4223 at highest concentration measured after 24 to 48 hrs by alamar blue dye based broth microdilution assay; type: functional, organism-based
[9] = tested on: Mycobacterium kansasii; test: Antimycobacterial activity against Mycobacterium kansasii 6509/96 after 21 days; type: functional; details: 6509/96, 504 h
Summary of the method: (§2)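 Microdilution in Šula's semisynthetic medium; compounds in DMSO at 32–0.03 µM. Inoculum from 1.0 McFarland suspension diluted 10-4. […] Isoniazid and rifampicin as reference drugs.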

[10] = tested on: Mycobacterium kansasii; test: Antimycobacterial activity against Mycobacterium kansasii CNCTC My 235/80 after 14 days; type: functional; details: CNCTC My 235/80, 336 h; summary of the method: as §2
[11] = tested on: Mycobacterium kansasii; test: Antimycobacterial activity against Mycobacterium kansasii 6509/96 after 14 days; type: functional; details: 6509/96, 336 h; summary of the method: as §2
[12] = tested on: Staphylococcus aureus; test: Antibacterial activity against methicillin-resistant Staphylococcus aureus subsp. aureus ATCC 43300 CCM 4750 at highest concentration measured after 24 to 48 hrs by alamar blue dye based broth microdilution assay; type: functional, organism-based
[13] = tested on: Mycobacterium tuberculosis; test: Antimycobacterial activity against XDR Mycobacterium tuberculosis Praha 131 after 21 days; type: functional; details: Praha 131, 504 h
Summary of the method: (§3)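 M. tuberculosis strains (H37Rv and clinical MDR/XDR isolates) tested by microdilution in Šula's semisynthetic medium. Compounds were dissolved in DMSO and tested at 32 to 0.03 µM in twofold steps. Inoculum was a 1.0 McFarland suspension diluted 10-3. Plates were incubated at 37 °C and read at 14 and 21 days.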

[14] = tested on: Mycobacterium tuberculosis; test: Antimycobacterial activity against Mycobacterium tuberculosis H37Rv CNCTC My 331/88 after 21 days; type: functional; details: H37Rv CNCTC My 331/88, 504 h; summary of the method: as §3
[15] = tested on: Candida tropicalis; test: Antifungal activity against Candida tropicalis ATCC 750 CCM 8264 at highest concentration measured after 24 to 48 hrs by alamar blue dye based broth microdilution assay; type: functional, organism-based
[16] = tested on: Mycobacterium tuberculosis; test: Antimycobacterial activity against Mycobacterium tuberculosis H37Rv CNCTC My 331/88 after 14 days; type: functional; details: H37Rv CNCTC My 331/88, 336 h; summary of the method: as §3
[17] = tested on: Staphylococcus epidermidis; test: Antibacterial activity against Staphylococcus epidermidis at highest concentration measured after 24 to 48 hrs by alamar blue dye based broth microdilution assay; type: functional, organism-based
[18] = Cytotoxicity against human A431 cells assessed as cell viability at 30 uM after 48 hrs by CellTiter 96 aqueous one solution assay relative to control; type: cell-based, A-431; details: read-out: Activity; summary of the method: as §1
[19] = tested on: A-431; test: Cytotoxicity against human A431 cells assessed as reduction in cell viability after 48 hrs by CellTiter 96 aqueous one solution assay; type: cell-based; details: A-431, 48 h
[20] = tested on: Mycobacterium kansasii; test: Antimycobacterial activity against Mycobacterium kansasii CNCTC My 235/80 after 21 days; type: functional; details: CNCTC My 235/80, 504 h; summary of the method: as §2
[21] = tested on: Mycobacterium tuberculosis; test: Antimycobacterial activity against XDR Mycobacterium tuberculosis Praha 131 after 14 days; type: functional; details: Praha 131, 336 h; summary of the method: as §3
[22] = tested on: Mycobacterium kansasii; test: Antimycobacterial activity against Mycobacterium kansasii CNCTC My 235/80 after 7 days; type: functional; details: CNCTC My 235/80, 168 h; summary of the method: as §2
[23] = tested on: Mycobacterium kansasii; test: Antimycobacterial activity against Mycobacterium kansasii 6509/96 after 7 days; type: functional; details: 6509/96, 168 h; summary of the method: as §2
[24] = tested on: HepG2; test: Cytotoxicity against human HepG2 cells assessed as reduction in cell viability after 48 hrs by CellTiter 96 aqueous one solution assay; type: cell-based; details: HepG2, 48 h
[25] = tested on: Aspergillus fumigatus; test: Antifungal activity against Aspergillus fumigatus ATCC 204305 at highest concentration measured after 24 to 48 hrs by alamar blue dye based broth microdilution assay; type: functional, organism-based
[26] = tested on: Trichophyton interdigitale; test: Antifungal activity against Trichophyton interdigitale ATCC 9533 CCM 8377 at highest concentration measured after 72 to 120 hrs by alamar blue dye based broth microdilution assay; type: functional
[27] = tested on: Mycobacterium avium; test: Antimycobacterial activity against Mycobacterium avium CNCTC My 330/88 after 14 days; type: functional; details: CNCTC My 330/88, 336 h
Summary of the method: (§4)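 M. avium was tested by microdilution in Šula's semisynthetic medium, with compounds dissolved in DMSO and serially diluted from 1000 down to 1. Inoculum was a 1.0 McFarland suspension diluted 10-5. Plates were incubated at 37 °C and read at 14 and 21 days. […] Isoniazid and rifampicin served as standards.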

[28] = tested on: Mycobacterium avium; test: Antimycobacterial activity against Mycobacterium avium CNCTC My 330/88 after 21 days; type: functional; details: CNCTC My 330/88, 504 h; summary of the method: as §4
[29] = tested on: Aspergillus flavus; test: Antifungal activity against Aspergillus flavus CCM 8363 at highest concentration measured after 24 to 48 hrs by alamar blue dye based broth microdilution assay; type: functional, organism-based
[30] = tested on: Candida albicans; test: Antifungal activity against Candida albicans ATCC 24433 CCM 8320 at highest concentration measured after 24 to 48 hrs by alamar blue dye based broth microdilution assay; type: functional, organism-based
[31] = tested on: Pseudomonas aeruginosa; test: Antibacterial activity against Pseudomonas aeruginosa ATCC 27853 CCM 3955 at highest concentration measured after 24 to 48 hrs by alamar blue dye based broth microdilution assay; type: functional, organism-based
[32] = tested on: Lichtheimia corymbifera; test: Antifungal activity against Lichtheimia corymbifera CCM 8077 at highest concentration measured after 24 to 48 hrs by alamar blue dye based broth microdilution assay; type: functional, organism-based
[33] = Genotoxicity in Salmonella typhimurium TA100 at 30 uM in presence of rat liver S9 fraction by Ames test; type: toxicity, subcellular; details: salmonella enterica subsp. enterica serovar typhimurium, s9, 30 µM
Summary of the method: (§5)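 Microplate fluctuation Ames reverse-mutation test following kit instructions; TA98 detects frameshift and TA100 base-exchange mutations. Compound at 30 µM final with Aroclor-1254-induced rat liver S9 plus cofactors.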

[34] = Genotoxicity in Salmonella typhimurium TA98 at 30 uM in presence of rat liver S9 fraction by Ames test; type: toxicity, subcellular; details: salmonella enterica subsp. enterica serovar typhimurium, s9, 30 µM; summary of the method: as §5

Structure (SMILES) | Activity [1] | Activity [2] | viability at 48 h, 30 µM [3] [%] | Activity [4] | Activity [5] | Activity [6] | Activity [7] | Activity [8] | MIC99 [9] [µM] | MIC99 [10] [µM] | MIC99 [11] [µM] | Activity [12] | MIC99 [13] [µM] | MIC99 [14] [µM] | Activity [15] | MIC99 [16] [µM] | Activity [17] | viability at 48 h, 30 µM [18] [%] | IC50 [19] [µM] | MIC99 [20] [µM] | also measured
CCCCCCCCSc1nnc(-c2cc([N+](=O)[O-])cc([N+](=O)[O-])c2)n1Cc1ccccc1 | inactive | inactive | 99 | inactive | inactive | inactive | inactive | inactive | 0.125 (≈ 0.0587 µg/mL) | 0.06 (≈ 0.0282 µg/mL) | 0.06 (≈ 0.0282 µg/mL) | inactive | 0.25 (≈ 0.117 µg/mL) | 0.125 (≈ 0.0587 µg/mL) | inactive | 0.06 (≈ 0.0282 µg/mL) | inactive | 131 | > 30 | 0.125 (≈ 0.0587 µg/mL) | MIC99 [21]: 0.125 µM (≈ 0.0587 µg/mL); MIC99 [22]: 0.06 µM (≈ 0.0282 µg/mL); MIC99 [23]: 0.06 µM (≈ 0.0282 µg/mL); IC50 [24]: > 30 µM; Activity [25]: inactive; Activity [26]: inactive; MIC99 [27]: 250 µM (≈ 117 µg/mL); MIC99 [28]: 250 µM (≈ 117 µg/mL); Activity [29]: inactive; Activity [30]: inactive; Activity [31]: inactive; Activity [32]: inactive
O=[N+]([O-])c1cc(-c2nnc(SCc3ccc(Br)cc3)n2Cc2ccccc2)cc([N+](=O)[O-])c1 | inactive | inactive | 104 | inactive | inactive | inactive | inactive | inactive | 0.25 (≈ 0.132 µg/mL) | 0.25 (≈ 0.132 µg/mL) | 0.125 (≈ 0.0658 µg/mL) | inactive | 0.25 (≈ 0.132 µg/mL) | 0.25 (≈ 0.132 µg/mL) | inactive | 0.125 (≈ 0.0658 µg/mL) | inactive | 110 | > 30 | 0.25 (≈ 0.132 µg/mL) | MIC99 [21]: 0.125 µM (≈ 0.0658 µg/mL); MIC99 [22]: 0.125 µM (≈ 0.0658 µg/mL); MIC99 [23]: 0.125 µM (≈ 0.0658 µg/mL); IC50 [24]: > 30 µM; Activity [25]: inactive; Activity [26]: inactive; MIC99 [27]: 62 µM (≈ 32.6 µg/mL); MIC99 [28]: 62 µM (≈ 32.6 µg/mL); Activity [29]: inactive; Activity [30]: inactive; Activity [31]: inactive; Activity [32]: inactive
Nc1ccc2cc3ccccc3cc2c1 [2-AMINOANTHRACENE] | – | – | – | – | – | – | – | – | – | – | – | – | – | – | – | – | – | – | – | – | Activity [33]: Toxic; Activity [34]: Toxic
CCCSc1nnc(-c2cc([N+](=O)[O-])cc([N+](=O)[O-])c2)n1Cc1ccccc1 | inactive | inactive | 90 | inactive | inactive | inactive | inactive | inactive | 0.5 (≈ 0.2 µg/mL) | 0.25 (≈ 0.0999 µg/mL) | 0.25 (≈ 0.0999 µg/mL) | inactive | 0.125 (≈ 0.0499 µg/mL) | 0.125 (≈ 0.0499 µg/mL) | inactive | 0.06 (≈ 0.024 µg/mL) | inactive | 123 | > 30 | 0.25 (≈ 0.0999 µg/mL) | MIC99 [21]: 0.125 µM (≈ 0.0499 µg/mL); MIC99 [22]: 0.125 µM (≈ 0.0499 µg/mL); MIC99 [23]: 0.25 µM (≈ 0.0999 µg/mL); IC50 [24]: > 30 µM; Activity [25]: inactive; Activity [26]: inactive; MIC99 [27]: 250 µM (≈ 99.9 µg/mL); MIC99 [28]: 250 µM (≈ 99.9 µg/mL); Activity [29]: inactive; Activity [30]: inactive; Activity [31]: inactive; Activity [32]: inactive
